Screens as filed in PubChem BioAssay.
Statin myotox sup: suppression of simvastatin myotoxicity | C2C12 myotubes + simvastatin, ATP luminescence, 48 h; scaled: DMSO 0, geranylgeraniol control 100 | rescue of ATP level, % at 7.49 µM | AID 602340 | 330,000 compounds, 0.78% hits;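 active means mean ATP rescue above about 67%, or every replicate alone reaching that limit, limit read from the data, passing the limit was not always enough; inconclusive means no clear call, values can overlap the other calls; inactive means mean under the limit and some replicate under it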;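 further: myotubes were challenged with 10 µM simvastatin during compound exposure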
DENV2 CPE: protects cells from dengue virus 2 cytopathic effect. DENV2-infected cells, cytopathic effect rescue, plate reader. CPE inhibition, % at 9.99 µM. 350,000 compounds, 1.7% hits. AID 651640; in the data active means CPE inhibition above about 20%, passing the limit was not always enough; inconclusive means no clear call, values can overlap the other calls; tested in BHK-21 cells
E-selectin induc: induces E-selectin expression in human endothelial cells. activation, % at 7.58 µM. 260,000 compounds, 0.37% hits. HUVEC E-selectin immunofluorescence imaging; normalized: neutral wells 0, TNF-alpha wells 100. P16581;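 active means mean E-selectin-positive cell signal at least 10% of the positive control, reached in at least 60% of replicates, without over 20% cell loss; inconclusive means no rule given, readout overlaps actives, possibly toxicity-flagged; inactive means the rest, including those meeting only one limit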
Target sequence (P16581 whole entry, looked up): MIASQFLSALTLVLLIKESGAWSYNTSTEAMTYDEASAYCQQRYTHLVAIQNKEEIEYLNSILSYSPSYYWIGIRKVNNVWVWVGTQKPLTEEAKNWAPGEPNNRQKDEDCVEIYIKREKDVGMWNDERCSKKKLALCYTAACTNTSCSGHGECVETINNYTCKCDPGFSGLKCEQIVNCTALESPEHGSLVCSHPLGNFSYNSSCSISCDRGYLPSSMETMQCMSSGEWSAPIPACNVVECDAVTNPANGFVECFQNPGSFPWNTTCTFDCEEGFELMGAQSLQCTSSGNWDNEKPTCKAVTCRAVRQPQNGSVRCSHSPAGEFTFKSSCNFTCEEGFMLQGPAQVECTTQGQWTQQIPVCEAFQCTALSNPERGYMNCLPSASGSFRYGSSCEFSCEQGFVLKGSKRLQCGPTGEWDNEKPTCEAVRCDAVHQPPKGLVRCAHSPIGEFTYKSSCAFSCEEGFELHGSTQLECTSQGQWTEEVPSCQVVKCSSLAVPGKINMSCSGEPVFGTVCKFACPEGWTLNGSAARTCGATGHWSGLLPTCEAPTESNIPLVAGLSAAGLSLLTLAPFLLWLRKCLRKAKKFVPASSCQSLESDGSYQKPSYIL
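Test system – human umbilical vein endothelial cells (HUVEC), E-selectin induction · Input – 3,000 HUVEC seeded per well · Buffer or medium – EGM-2, gelatin · Compound dosing – single-point compound dose · Detection – immunofluorescence imaging · Measure – percent E-selectin-positive cells · Controls – TNF-alpha high, DMSO low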
Of the large screens only hits and unclear results are named; the others gave an inactive call. Most compounds without a hit are left out; they make up all but 2.2% or so of the library.

CC(=O)NC[C@@H]1[C@@H](c2ccc(-c3ccccc3)cc2)[C@@H](CO)N1C(=O)C1CC1	none
C[C@@H]1CCCCO[C@@H](CN(C)S(=O)(=O)c2ccccc2)[C@H](C)CN([C@@H](C)CO)C(=O)c2cc(NC(=O)CCCN(C)C)ccc2O1	DENV2 CPE 25.6 (no result: Statin myotox sup)
C[C@H](CO)N1C[C@H](C)[C@@H](CN(C)Cc2ccc3c(c2)OCO3)OCCCC[C@H](C)Oc2ccc(NS(C)(=O)=O)cc2C1=O	none
C[C@H]1CN([C@@H](C)CO)C(=O)c2cc(C#CCN(C)C)cnc2O[C@H]1CN(C)C(=O)c1cccc(F)c1	DENV2 CPE 34
C[C@@H]1CN([C@@H](C)CO)C(=O)c2cc(NS(=O)(=O)c3ccc(F)cc3)ccc2O[C@H]1CN(C)S(=O)(=O)c1cccs1	Statin myotox sup inconclusive, DENV2 CPE 46.2
O=C(COC(=O)C1CCN(c2ccc(C(F)(F)F)cn2)CC1)c1ccccc1	none (no result: E-selectin induc)
COc1ccc(CN(C)C[C@H]2Oc3ccc(NC(=O)c4ccncc4)cc3CC(=O)N([C@H](C)CO)C[C@H]2C)cc1	none
C[C@@H]1CCCCO[C@@H](CN(C)S(=O)(=O)c2ccc(F)cc2)[C@H](C)CN([C@H](C)CO)C(=O)c2cc(NC(=O)Nc3cccc4ccccc34)ccc2O1	none (no result: DENV2 CPE)
C[C@H](CO)N1C[C@H](C)[C@H](CN(C)S(=O)(=O)c2ccccc2)Oc2ccc(NC(=O)Cc3ccccc3)cc2C1=O	none
Cc1noc(C)c1NC(=O)Nc1ccc2c(c1)C(=O)N([C@@H](C)CO)C[C@H](C)[C@@H](CN(C)Cc1ccncc1)O2	none
CC(C)(C)OC(=O)[C@H](Cc1ccccc1)NC(=O)c1nc[nH]c1C(=O)NCC(=O)OCc1ccccc1	none (no result: E-selectin induc)
C[C@H](CO)N1C[C@H](C)[C@@H](CN(C)C)Oc2ccc(N(C)C)cc2CC1=O	none
COc1ccc(S(=O)(=O)N[C@@H]2C=C[C@@H](CC(=O)NCCc3ccccc3)O[C@@H]2CO)cc1	DENV2 CPE 39.0
COc1ccc([Si](C)(C)[C@@H]2[C@@H](CCO)O[C@]3(C(=O)N(Cc4cccc(NC(C)=O)c4)c4ccccc43)[C@H]2C)cc1	none (no result: Statin myotox sup, E-selectin induc)
C[C@@H]1CCCCO[C@@H](CN(C)C(=O)Nc2cccc3ccccc23)[C@@H](C)CN([C@@H](C)CO)C(=O)c2cc(NC(=O)Nc3ccc(C(F)(F)F)cc3)ccc2O1	DENV2 CPE 26.5 (no result: Statin myotox sup)
COc1ccc(S(=O)(=O)N(C)C[C@@H]2OCCCC[C@H](C)Oc3ccc(NC(=O)Nc4ccc(C(F)(F)F)cc4)cc3C(=O)N([C@@H](C)CO)C[C@H]2C)cc1	none
C[C@@H]1CN([C@H](C)CO)C(=O)c2cc(NC(=O)CCN3CCOCC3)ccc2O[C@H]1CN(C)Cc1ccncc1	none
C[C@@H]1CN([C@@H](C)CO)C(=O)c2cccc(NC(=O)C3CCCCC3)c2O[C@H]1CN(C)Cc1ccc(C(=O)O)cc1	none
COCCCn1cnc2oc3nc4ccccc4nc3c2c1=O	none (no result: DENV2 CPE, E-selectin induc)
Cc1noc(C)c1CSCC(=O)Nc1cc(C(F)(F)F)ccc1N1CCOCC1	E-selectin induc 40.7
O=S(=O)(c1ccc(OCC(O)CN2CCCC2)cc1)N1CCOCC1 (centres undefined)	none (no result: DENV2 CPE, E-selectin induc)
CCOC(=O)c1ccc(-c2c(C(=O)OCC)oc3cc(O)c(CC)cc3c2=O)o1	Statin myotox sup 100 (no result: DENV2 CPE, E-selectin induc)
CCOC(=O)C1CCN(S(=O)(=O)c2ccc(C(C)=O)cc2)CC1	none (no result: DENV2 CPE, E-selectin induc)
CO[C@@H]1CN(C)C(=O)c2ccc(NS(=O)(=O)c3ccccc3)cc2OC[C@@H](C)NC[C@@H]1C	none
COc1cccc(-c2cnc3c(NC=O)cc(-c4ccncc4)cn23)c1	DENV2 CPE 65.2
O=C(CN1C(=O)/C(=C/c2ccco2)SC1=S)Nc1ccc(C(=O)O)c(O)c1	none (no result: E-selectin induc)
C[C@@H]1CCCCO[C@@H](CN(C)C(=O)CCCN(C)C)[C@@H](C)CN([C@@H](C)CO)C(=O)c2cc(NC(=O)CCCN(C)C)ccc2O1	none (no result: Statin myotox sup, E-selectin induc)
CCC(=O)N1C[C@H]2[C@@H](c3ccccc31)[C@H](CO)N2Cc1cc(F)ccc1F	none
O=C(NCc1ccccc1)c1cc(-c2ccncc2)nc2ccc(S(=O)(=O)N3CCOCC3)cc12	none (no result: E-selectin induc)
Cc1nc2ccccc2n1C(c1cccnc1)c1nc2ccccc2[nH]1 (centres undefined)	DENV2 CPE 38 (no result: Statin myotox sup)
O=C(OCc1ccccc1)N1CCCC2CC1c1ccccc12 (centres undefined)	DENV2 CPE 44 (no result: E-selectin induc)
Cc1ccc(OCC(=O)Oc2ccc(C(C)C)cc2)cc1	none
Cc1ccc(S(=O)(=O)Nc2ccc(O)c3cccnc23)cc1	none (no result: E-selectin induc)
COc1ccc(C(=O)c2[nH]c(N)c(C(=O)NCCc3c[nH]c4ccccc34)c2-c2c(F)cccc2Cl)cc1	DENV2 CPE 66.8 (no result: Statin myotox sup)
Cn1cnc(S(=O)(=O)N2CCCCN3[C@H](CO)[C@@H](c4ccc(C#CC5CCCC5)cc4)[C@@H]3C2)c1	none
